Measured values taken from ChEMBL document CHEMBL4049388, “Facile and efficient access to Androsten-17-(1',3',4')-pyrazoles and Androst-17β-(1',3',4')-pyrazoles via Vilsmeier reagents, and their antiproliferative activity evaluation in vitro” (Eur J Med Chem, 2017).
Calls of active or inactive are those of the source. No cut-off for these calls is given here.

Key:
[1] = Cytotoxicity against human 293T cells assessed as growth inhibition at 10 uM after 72 hrs by SRB assay relative to control; assay type: cell-based; conditions: HEK-293T cells, read-out: GI
Method in brief: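 SRB single-dose screen at 10 μM on 293T, A549, Hela and MCF-7 cells. Results reported as percent inhibitory ratio (mean ± SD).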

HEK-293T = assay: Cytotoxicity against human 293T cells after 72 hrs by SRB assay; assay type: cell-based
Method in brief: (§1)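 SRB assay on 293T, A549, Hela and MCF-7 cells, with cisplatin as reference control. IC50 calculated for each compound from triplicate assays.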

A549 = assay: Cytotoxicity against human A549 cells after 72 hrs by SRB assay; assay type: functional, cell-based; conditions: A549, 72 h; method in brief: as §1
HeLa [2] = assay: Induction of apoptosis in human HeLa cells assessed as nuclear condensation at 7.5 uM after 48 hrs by Hoechst 33342 staining based fluorescence microscopic method; assay type: functional, cell-based
Method in brief: (§2)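 Hela cells seeded at 10^6 per well on cover slips and incubated 16 h. Then exposed 48 h at 2.5, 5.0 or 7.5 μM, DMSO negative control. Cells fixed in 4% paraformaldehyde for 15 min, washed in PBS, stained with Hoechst 33342 for 10 min. Nuclear morphology viewed by fluorescence microscopy, ex 350 nm / em 460 nm.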

HeLa [3] = assay: Induction of apoptosis in human HeLa cells after 48 hrs by Hoechst 33342 staining based fluorescence microscopic method; assay type: functional, cell-based; method in brief: as §2
HeLa [4] = assay: Induction of apoptosis in human HeLa cells assessed as total cells at necrotic stage at 2.5 uM after 24 hrs by Annexin-V-FITC/propidium iodide staining based flow cytometry (reference value: 0.05%); assay type: functional
Method in brief: (§3)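 Hela cells seeded at 10^6 per well and stabilized 24 h at 37 °C, 5% CO2. Then treated 24 h at 2.5, 5.0 or 7.5 μM, DMSO negative control. Cells washed in cold PBS, resuspended at 1×10^6 cells/mL in cold binding buffer, stained with annexin V-FITC then PI for 15 min in dark, analysed by flow cytometry.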

HeLa [5] = assay: Induction of apoptosis in human HeLa cells assessed as total cells at viable stage at 2.5 uM after 24 hrs by Annexin-V-FITC/propidium iodide staining based flow cytometry (reference value: 96.16%); assay type: functional; method in brief: as §3
HeLa [6] = assay: Induction of apoptosis in human HeLa cells assessed as total cells at necrotic stage at 5 uM after 24 hrs by Annexin-V-FITC/propidium iodide staining based flow cytometry (reference value: 0.05%); assay type: functional; method in brief: as §3
HeLa [7] = assay: Induction of apoptosis in human HeLa cells assessed as total cells at late apoptotic stage at 5 uM after 24 hrs by Annexin-V-FITC/propidium iodide staining based flow cytometry (reference value: 0.03%); assay type: functional; method in brief: as §3
HeLa [8] = assay: Induction of apoptosis in human HeLa cells assessed as gated cells at necrotic stage at 7.5 uM after 24 hrs by Annexin-V-FITC/propidium iodide staining based flow cytometry (reference value: 0.05%); assay type: functional; method in brief: as §3
HeLa [9] = assay: Induction of apoptosis in human HeLa cells assessed as gated cells at late apoptotic stage at 7.5 uM after 24 hrs by Annexin-V-FITC/propidium iodide staining based flow cytometry (reference value: 0.03%); assay type: functional; method in brief: as §3
HeLa [10] = assay: Induction of apoptosis in human HeLa cells assessed as total cells at early apoptotic stage at 7.5 uM after 24 hrs by Annexin-V-FITC/propidium iodide staining based flow cytometry (reference value: 0.04%); assay type: functional; method in brief: as §3
HeLa [11] = assay: Cell cycle arrest in human HeLa cells assessed as accumulation at G2 phase at 2.5 uM after 24 hrs by propidium iodide staining based flow cytometry (reference value: 24.36%); assay type: functional
HeLa [12] = assay: Cell cycle arrest in human HeLa cells assessed as accumulation at G1 phase at 2.5 uM after 24 hrs by propidium iodide staining based flow cytometry (reference value: 56.72%); assay type: functional
HeLa [13] = assay: Cell cycle arrest in human HeLa cells assessed as accumulation at S phase at 5 uM after 24 hrs by propidium iodide staining based flow cytometry (reference value: 18.92%); assay type: functional
HeLa [14] = assay: Cell cycle arrest in human HeLa cells assessed as accumulation at S phase after 24 hrs by propidium iodide staining based flow cytometry; assay type: functional

## CCNCc1cn(-c2ccccc2)nc1C1=CC[C@H]2[C@@H]3CC=C4C[C@@H](O)CC[C@]4(C)[C@H]3CC[C@]12C
[1]
  inhibition at 72 h, 10 µM: 94.2%
HEK-293T
  IC50: 0.87 µM
A549
  IC50: 7.39 µM
HeLa [2]
  Activity: Active
HeLa [3]
  Activity: Dose-dependent effect
HeLa [4]
  Activity: 1.28%
HeLa [5]
  Activity: 95.73%
HeLa [6]
  Activity: 3.26%
HeLa [7]
  Activity: 0.31%
HeLa [8]
  Activity: 3.12%
HeLa [9]
  Activity: 1.01%
HeLa [10]
  Activity: 7.5%
HeLa [11]
  Activity: 25.6%
HeLa [12]
  Activity: 51.99%
HeLa [13]
  Activity: 24.34%
HeLa [14]
  Activity: Dose-dependent effect
